Measurements from ChEMBL document CHEMBL1221300, “Synthesis and biochemical evaluation of a range of (4-substituted phenyl)sulfonate derivatives of 4-hydroxybenzyl imidazole-based compounds as potent inhibitors of 17alpha-hydroxylase/17,20-lyase (P45017alpha) derived from rat testicular microsomes” (Bioorg Med Chem Lett, 2010).
pIC50: −log10 of the molar value.

Assays:
[1] = target: T1, Steroid 17-alpha-hydroxylase/17,20 lyase (Rattus norvegicus, UniProt P11715); experiment: Inhibition of 17,20-lyase activity of rat testicular microsomal P450-17alpha
T1 sequence (P11715 whole entry): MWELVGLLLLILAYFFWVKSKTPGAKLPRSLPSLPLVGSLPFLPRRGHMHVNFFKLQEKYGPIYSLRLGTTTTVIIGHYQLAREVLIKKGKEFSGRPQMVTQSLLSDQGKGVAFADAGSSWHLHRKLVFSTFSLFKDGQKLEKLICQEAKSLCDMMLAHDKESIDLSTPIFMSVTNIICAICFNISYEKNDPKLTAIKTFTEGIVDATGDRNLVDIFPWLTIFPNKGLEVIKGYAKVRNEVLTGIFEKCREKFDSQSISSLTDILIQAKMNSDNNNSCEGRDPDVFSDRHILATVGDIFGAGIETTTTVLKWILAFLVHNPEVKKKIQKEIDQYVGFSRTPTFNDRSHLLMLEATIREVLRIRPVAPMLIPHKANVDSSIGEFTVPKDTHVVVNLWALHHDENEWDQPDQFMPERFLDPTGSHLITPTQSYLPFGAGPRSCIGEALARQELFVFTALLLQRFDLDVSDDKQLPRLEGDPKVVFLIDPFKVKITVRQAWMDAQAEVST
Procedure, shortened: (§1)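 Rat testicular microsomal enzyme incubated with radiolabelled substrate. The radiolabelled substrate was separated from the incubation mixture and identified by thin layer chromatography. Both the 17α-hydroxylase and the 17,20-lyase components were assessed this way.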

[2] = target: T1, Steroid 17-alpha-hydroxylase/17,20 lyase; experiment: Inhibition of 17-alpha-hydroxylase activity of rat testicular microsomal P450-17alpha; procedure, shortened: as §1

With CCc1ccc(S(=O)(=O)Oc2ccc(Cn3ccnc3)cc2)cc1 the pIC50 [1] was 7.70 and the pIC50 [2] was 6.96.

Work on CCCc1ccc(S(=O)(=O)Oc2ccc(Cn3ccnc3)cc2)cc1 yielded a pIC50 [1] of 7.52 and a pIC50 [2] of 5.92.

CCCCc1ccc(S(=O)(=O)Oc2ccc(Cn3ccnc3)cc2)cc1 was tested, and the pIC50 [1] was 7.40 and the pIC50 [2] was 7.15.

CCCCCc1ccc(S(=O)(=O)Oc2ccc(Cn3ccnc3)cc2)cc1 was tested, and the pIC50 [1] was 6.80 and the pIC50 [2] was 6.89.

For O=S(=O)(Oc1ccc(Cn2ccnc2)cc1)c1ccc(-c2ccccc2)cc1, the pIC50 [1] was 8.00 and the pIC50 [2] was 7.00.

Work on Oc1ccc(Cn2ccnc2)cc1 yielded a pIC50 [1] of 5.83 and a pIC50 [2] of 5.60.

Compound Ic1ccc(Cn2ccnc2)cc1 has a pIC50 [1] of 6.79 and a pIC50 [2] of 6.14.

In the case of Cc1ccc(S(=O)(=O)Oc2ccc(Cn3ccnc3)cc2)cc1, the pIC50 [1] was 7.52 and the pIC50 [2] was 7.40.

O=S(=O)(Oc1ccc(Cn2ccnc2)cc1)c1ccc(C(F)(F)F)cc1 was tested, and the pIC50 [1] was 7.47 and the pIC50 [2] was 5.98.

Work on O=S(=O)(Oc1ccc(Cn2ccnc2)cc1)c1ccc(F)cc1 yielded a pIC50 [1] of 7.85 and a pIC50 [2] of 6.70.

For c1ccc(Cn2ccnc2)cc1 [BENZYLIMIDAZOLE], the pIC50 [1] was < 5.52 and the pIC50 [2] was < 5.52.

CC(=O)N1CCN(c2ccc(OCC3COC(Cn4ccnc4)(c4ccc(Cl)cc4Cl)O3)cc2)CC1 (centres undefined) [KETOCONAZOLE] gave a pIC50 [1] of 6.69 and a pIC50 [2] of 5.58.
